Source: ChEMBL document CHEMBL4265924, “Inhibitor for FcεRI expression on mast cell from Verbasucum thapsus L” (2018)
Active and inactive are the calls of the source. The rule behind the calls is not given here.

Tests used:
HMC1 [1] = test: Inhibition of FCepsilonRI expression in human HMC1 cells at 30 to 100 uM after 72 hrs by flow cytometric analysis; assay type: functional, cell-based
How it was run: (§1)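 HMC-1 human mast cells exposed to test sample for 72 h, then harvested and stained with anti-FcεRI α-chain antibody plus FITC-labelled secondary antibody; surface FcεRI read as FITC fluorescence by flow cytometry. Mean ± SD of triplicate experiments.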

HMC1 [2] = test: Inhibition of FCepsilonRI expression in human HMC1 cells at 30 uM after 72 hrs by flow cytometric analysis; assay type: functional; settings: for inhibition (INH): in the assay text read “30 ug/mL” for “30 uM”; how it was run: as §1
HMC1 [3] = test: Inhibition of FCepsilonRIbeta subunit mRNA expression in human HMC1 cells at 50 to 100 uM after 36 hrs by RT-PCR analysis
HMC1 [4] = test: Inhibition of FCepsilonRIgamma subunit mRNA expression in human HMC1 cells at 50 to 100 uM after 36 hrs by RT-PCR analysis; assay type: functional, cell-based
How it was run: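 After 36 h culture of HMC-1 cells with compound, total RNA extracted; mRNA of each FcεRI subunit measured by RT-PCR with ethidium bromide staining of products, normalized to g3pdh and compared with vehicle. Mean ± SD, triplicate experiments.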

SMILES | inhibition (HMC1 [1]) | other results
COc1cc2ccc(=O)oc2c(O)c1OCC(O)C(C)(C)O (stereo unspecified) | inactive | 
COc1cc2ccc(=O)oc2c(OC)c1OCC(O)C(C)C (stereo unspecified) | Active | 
COc1cc2ccc(=O)oc2c(OC)c1OCC1OC1(C)C (stereo unspecified) | Active | 
COc1cc2ccc(=O)oc2c(OC)c1OCCC(C)(C)O | Active | 
COc1cc2ccc(=O)oc2c(OC)c1OCCC(C)C | Active | 
COc1cc2ccc(=O)oc2c(OC)c1OCC(O)C(C)(C)O (racemic) [listing 1 of 2 here] |  | inhibition (INH) (HMC1 [2]): 49%
COc1c(OCC(O)C(C)(C)O)c(O)cc2ccc(=O)oc12 (racemic) | inactive | 
COc1cc2ccc(=O)oc2c(OC)c1OCC(O)C(C)(C)O (racemic) [listing 2 of 2 here] |  | inhibition (HMC1 [3]): Active; inhibition (HMC1 [4]): inactive
COc1cc2ccc(=O)oc2c(OC)c1OCC(O)C(C)(C)O (single isomer, unassigned; enantiomer 1) |  | inhibition (INH) (HMC1 [2]): 45.1%
COc1cc2ccc(=O)oc2c(OC)c1OCC(O)C(C)(C)O (stereo in doubt) |  | inhibition at 30 µM (HMC1 [2]; Homo sapiens, HMC1, 72 h): 44.3%
